Blank lines part the entries; values can stand above or below the molecule they belong to. Calls of active or inactive are those of the source. The calls are words filed in the database; no cut-off is given here.
Experiments:
Rattus norvegicus [1] = experiment: Tmax in Wistar rat assessed as ketorolac release at 0.163 mg/kg, po; assay type: ADME, organism-based; design: dose 0.163 mg/kg, route oral; conditions: in vivo
Summary of the method: (§1)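 Male Wistar rats (200 ± 20 g), single oral dose; killed by decapitation at […], at least three rats per time point, each measured in triplicate. Plasma deproteinized with acetonitrile, centrifuged, organic phase analyzed by C18 HPLC at 313 nm with tolmetine internal standard. Calibration 0.1-100 µg/mL in drug-free matrix. Parameters taken from semilog concentration-time plots.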

Mus musculus [2] = experiment: Analgesic activity against magnesium sulfate-induced writhing in po dosed Swiss mouse administered 1 hr before magnesium sulfate challenge measured for 5 mins; assay type: functional, organism-based
Summary of the method: (§2)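 Male Swiss mice (20-25 g), fasted overnight, water allowed, six per group. Oral dosing with CMC vehicle given 1 h before ip 0.6% acetic acid or ip magnesium sulfate 120 mg/kg. Abdominal constriction, trunk turning and hind-leg extension counted: for acetic acid over 20 min starting 5 min post-injection, for MgSO4 over 5 min. Mean ± SEM.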

Rattus norvegicus [3] = experiment: AUMC (0 to 6 hrs) in Wistar rat assessed as ketorolac release at 0.163 mg/kg, po; assay type: ADME, organism-based; design: dose 0.163 mg/kg, route oral; conditions: in vivo; summary of the method: as §1
[4] = Stability in rat plasma assessed as half life; assay type: ADME, cell-free
Summary of the method: (§3)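 Solutions of 100 µg/mL (ketorolac tris salt at 90.5 µg/mL) held at 37 °C for 24 h in 0.1 N HCl (pH 1), phosphate buffer pH 7.4 or 8.0, or plasma. Samples taken hourly; plasma samples extracted with acetonitrile (1:2) and centrifuged. Remaining ester measured by HPLC diode array at 313 nm. Pseudo-first-order t1/2 from log plots over time; mean ± SEM.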

Mus musculus [5] = experiment: Analgesic activity against acetic acid-induced writhing in Swiss mouse at 0.163 mg/kg, po administered 1 hr before acetic acid challenge measured after 5 mins for 20 mins; assay type: functional, organism-based; design: dose 0.163 mg/kg; summary of the method: as §2
Rattus norvegicus [6] = experiment: Mean residence time in Wistar rat assessed as time required for 63.2% of administered dose to be eliminated as ketorolac at 0.163 mg/kg, po; assay type: ADME, organism-based; design: dose 0.163 mg/kg, route oral; conditions: in vivo; summary of the method: as §1
Mus musculus [7] = experiment: Analgesic activity against acetic acid-induced writhing in po dosed Swiss mouse administered 1 hr before acetic acid challenge measured after 5 mins for 20 mins; assay type: functional, organism-based; summary of the method: as §2
Rattus norvegicus [8] = experiment: Half life in Wistar rat assessed as ketorolac release at 0.163 mg/kg, po; assay type: ADME, organism-based; design: dose 0.163 mg/kg, route oral; conditions: in vivo; summary of the method: as §1
Mus musculus [9] = experiment: Gastrointestinal toxicity in fasted Swiss mouse assessed ulcer index at 0.163 mg/kg, po after 4 hrs; assay type: organism-based; design: dose 0.163 mg/kg, route oral; conditions: in vivo
Summary of the method: (§4)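 Male Swiss mice, fasted 16-18 h, n = 6 per group, dosed orally (vehicle 0.5% CMC). Killed 4 h later; stomach opened along greater curvature, rinsed with saline and examined under magnifier. Scoring: irritation 1, lesions 1-3 mm 5, lesions >3 mm 10. Gastric lesion score and ulcer number given as mean ± SEM.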

Rattus norvegicus [10] = experiment: Elimination half life in Wistar rat assessed as ketorolac release at 0.163 mg/kg, po; assay type: ADME, organism-based; design: dose 0.163 mg/kg, route oral; conditions: in vivo; summary of the method: as §1
[11] = Chemical stability assessed as hydrolysis half life in phosphate buffer at pH 8.0; assay type: physicochemical; summary of the method: as §3
Rattus norvegicus [12] = experiment: Systemic clearance in Wistar rat assessed as ketorolac release at 0.163 mg/kg, po; assay type: ADME, organism-based; design: dose 0.163 mg/kg, route oral; conditions: in vivo; summary of the method: as §1
Rattus norvegicus [13] = experiment: AUC (0 to 6 hrs) in Wistar rat assessed as ketorolac release at 0.163 mg/kg, po; assay type: ADME, organism-based, Plasma; design: time < 6 hr, dose 0.163 mg/kg, route oral; conditions: in vivo; summary of the method: as §1
[14] = Chemical stability assessed as hydrolysis half life in 0.1N HCl at pH 1; assay type: physicochemical; summary of the method: as §3
[15] = Chemical stability assessed as hydrolysis half life in phosphate buffer at pH 7.4; assay type: physicochemical; summary of the method: as §3
Rattus norvegicus [16] = experiment: Cmax in Wistar rat assessed as ketorolac release at 0.163 mg/kg, po; assay type: ADME, organism-based; design: dose 0.163 mg/kg, route oral; conditions: in vivo; summary of the method: as §1
[17] = Tmax in Wistar rat at 0.1 mg/kg, po; assay type: ADME, organism-based; design: dose 0.1 mg/kg, route oral; conditions: in vivo; summary of the method: as §1
[18] = Half life in Wistar rat at 0.1 mg/kg, po; assay type: ADME, organism-based; design: dose 0.1 mg/kg, route oral; conditions: in vivo; summary of the method: as §1
[19] = Mean residence time in Wistar rat assessed as time required for 63.2% of administered dose to be eliminated at 0.1 mg/kg, po; assay type: ADME, organism-based; design: dose 0.1 mg/kg, route oral; conditions: in vivo; summary of the method: as §1
[20] = Systemic clearance in Wistar rat at 0.1 mg/kg, po; assay type: ADME, organism-based; design: dose 0.1 mg/kg, route oral; conditions: in vivo; summary of the method: as §1
Mus musculus [21] = experiment: Antiinflammatory activity in Swiss mouse assessed as reduction in carrageenan-induced hind paw edema at 10 mg/kg, po administered 1 hr before carrageenan challenge measured after 48 hrs; assay type: functional, organism-based; design: dose 10 mg/kg
Summary of the method: (§5)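 Male Swiss mice, six per group, dosed orally (CMC vehicle) 1 h before subplantar injection of 50 µL of 1% λ-carrageenan in saline into the right hind paw. Paw volume read by plethysmometer at intervals up to 96 h. Edema taken as volume minus basal volume measured just before injection. Mean ± SEM.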

[22] = Cmax in Wistar rat at 0.1 mg/kg, po; assay type: ADME, organism-based; design: dose 0.1 mg/kg, route oral; conditions: in vivo; summary of the method: as §1
Rattus norvegicus [23] = experiment: AUMC (0 to 6 hrs) in Wistar rat at 0.1 mg/kg, po; assay type: ADME, organism-based; design: dose 0.1 mg/kg, route oral; conditions: in vivo; summary of the method: as §1
[24] = AUC (0 to 6 hrs) in Wistar rat at 0.1 mg/kg, po; assay type: ADME, organism-based; design: time < 6 hr, dose 0.1 mg/kg, route oral; conditions: plasma; summary of the method: as §1
Mus musculus [25] = experiment: Antiinflammatory activity in Swiss mouse assessed as reduction in carrageenan-induced hind paw edema at 0.1 mg/kg, po administered 1 hr before carrageenan challenge; assay type: functional, organism-based; design: dose 0.1 mg/kg; summary of the method: as §5
[26] = Elimination half life in Wistar rat at 0.1 mg/kg, po; assay type: ADME, organism-based; design: dose 0.1 mg/kg, route oral; conditions: in vivo, read-out: beta t1/2 (converted); summary of the method: as §1
Mus musculus [27] = experiment: Gastrointestinal toxicity in fasted Swiss mouse assessed ulcer index at 0.1 mg/kg, po after 4 hrs; assay type: organism-based; design: dose 0.1 mg/kg, route oral; conditions: in vivo; summary of the method: as §4

Tmax (Rattus norvegicus [1]): 1 h
AUMC (Rattus norvegicus [3]): 5600 ng·h/mL
half-life [4]: 1.5 h
MRT (Rattus norvegicus [6]): 4.5 h
t1/2 (Rattus norvegicus [8]): 5.23 h
beta t1/2 (Rattus norvegicus [10]): 2.4 h
half-life [11]: > 4 h
CL (Rattus norvegicus [12]): 80.36 mL/h
AUC (Rattus norvegicus [13]): 935 ng·h/mL
half-life [14]: 2.1 h
half-life [15]: > 4 h
Cmax (Rattus norvegicus [16]): 240 ng/mL
Structure (SMILES): O=C(c1ccccc1)c1ccc2n1CC[C@@H]2C(=O)OC[C@H]1OC(O)[C@H](O)[C@@H](O)[C@H]1O (stereo partly drawn)
Activity (Mus musculus [2]): Dose-dependent effect
Activity (Mus musculus [5]): Active
Activity (Mus musculus [7]): Dose-dependent effect
UI (Mus musculus [9]): 1

half-life [4]: > 4 h
Tmax [17]: 1 h
half-life [18]: 1.65 h
MRT [19]: 3.1 h
CL/F [20]: 1.57 mL/min
Cmax [22]: 400 ng/mL
AUMC (Rattus norvegicus [23]): 3300 ng·h/mL
AUC(0-t) at 6 h [24]: 855 ng·h/mL
half-life [11]: > 4 h
half-life [14]: > 4 h
half-life [15]: > 4 h
half-life [26]: 1.99 h
Structure (SMILES): O=C(c1ccccc1)c1ccc2n1CCC2C(=O)O (stereo not drawn) [KETOROLAC]
Activity (Mus musculus [2]): Dose-dependent effect
Activity (Mus musculus [21]): Active
Activity (Mus musculus [7]): Dose-dependent effect
Activity (Mus musculus [25]): inactive
UI (Mus musculus [27]): 10

Reference: ChEMBL document CHEMBL1136962, “Galactosyl prodrug of ketorolac: synthesis, stability, and pharmacological and pharmacokinetic evaluations” (J Med Chem, 2009)
